{"source": "paper PMC5384256", "about": "(Bioconjugate chemistry, 2015)", "key": {"dysplastic polyps": {"system": "dysplastic polyps", "conditions": "FITC-labeled, topical application, patients; cited from earlier work"}, "Flo1-HER2 cells": {"system": "Flo1-HER2 cells", "assay": "Confocal microscopy of FITC-labeled lead peptides with Flo1-HER2 cells", "type": "cell-based", "conditions": "10 μM, 4 °C, 1 h, quadruplicate, data log base 2", "method_in_brief": "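Flo1-HER2 cells (DMEM + G418) and Q-hTERT control cells (Keratinocyte-SFM), ~7500 cells on coverslips, were grown to ~70% confluence and washed with cold PBS. They got 10 μM FITC-labeled peptide for 1 h at 4 °C, were washed 3×, fixed in ice-cold 4% PFA for 10 min and mounted with DAPI. Confocal imaging used a 63× oil objective, in quadruplicate.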"}, "HER2 on HT29 cells [1]": {"system": "HER2 on HT29 cells", "assay": "Apparent association time constant by flow cytometry", "type": "binding, Human", "conditions": "5 μM KSP*-Cy5.5, 4 °C, 0-60 min, from k = 0.14 min^−1"}, "HER2 on HT29 cells [2]": {"system": "HER2 on HT29 cells", "assay": "Co-localization of peptide and anti-HER2 antibody binding, HT29 cells", "type": "cell-based, Human", "conditions": "KSP*-Cy5.5 5 μM, 1 h, 4 °C, then anti-HER2 and AF488 secondary", "method_in_brief": "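HT29 cells got 5 μM Cy5.5-labeled test peptide first (1 h, 4 °C), at under 10 μM to limit interference with antibody binding. Cells were washed, fixed in 4% PFA for 5 min, then stained with primary anti-HER2 and AF488 secondary. Co-localization was scored as Pearson's correlation coefficient.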"}, "[3]": {"system": "HER2 overexpressed by human proximal colonic neoplasia", "assay": "Peptide immunofluorescence on FFPE human proximal colon specimens", "conditions": "KSP*-Cy5.5 5 μM, 10 min, RT", "method_in_brief": "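FFPE 5-μm sections were deparaffinized, then antigen-retrieved in 10 mM sodium citrate, 0.05% Tween, pH 6.0, at boiling then sub-boiling for 15 min. They were blocked with protein serum for 15 min at RT and stained with 5 μM Cy5.5-labeled test peptide for 10 min at RT. After PBS washes, anti-HER2 was applied overnight at 4 °C. Mean intensity was read from three 20×20 μm² epithelial boxes per image, avoiding saturated regions. Analysis used log2 transform if needed, one-way ANOVA with Tukey comparisons, and Pearson's coefficient for co-localization.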"}, "[4]": {"system": "HER2 overexpressed by mouse colonic dysplasia", "assay": "Peptide immunofluorescence on mouse colonic adenoma sections", "conditions": "2 μM, 10 min, RT, confocal", "method_in_brief": "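Serial 5-μm sections of formalin-fixed mouse colonic adenoma were incubated with 2 μM Cy5.5-labeled test or control peptide for 10 min at RT. Sections were washed 3× with PBS and mounted with DAPI for confocal imaging. Adjacent sections were H&E stained.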"}, "[5]": {"system": "HER2 in colonic adenomas of CPC;Apc mice", "assay": "In vivo NIR endoscopic imaging of mouse colonic dysplasia, topical peptide", "conditions": "topical 100 μM, 1.5 mL", "method_in_brief": "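Cy5.5-labeled peptides, 100 μM in 1.5 mL, were delivered into the colon through the endoscope instrument channel and left 5 min. The colon was rinsed 3× with tap water before NIR imaging with a small animal endoscope. Imaging was repeated 2–3 days later with the control peptide. Target-to-background ratios came from mean ROI intensities.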"}, "HER2 on SW480 cells": {"system": "HER2 on SW480 cells", "assay": "Confocal fluorescence microscopy, SW480 cells", "type": "cell-based, Human", "conditions": "peptides 5 μM, 30 min, 4 °C", "method_in_brief": "(§1)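 Cells were cultured at 37 °C, 5% CO2 with 10% FBS and 1% pen/strep: HT29 in McCoy's, SW480 in DMEM. After a PBS wash, cells got 5 μM Cy5.5-labeled test or control peptide for 30 min at 4 °C, were washed 3×, fixed in ice-cold 4% PFA for 10 min and mounted with DAPI. Imaging used Cy5.5 and DAPI filters. Intensities were quantified from 3 independent images.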"}, "HER2 on HT29 cells [6]": {"system": "HER2 on HT29 cells", "assay": "Confocal fluorescence microscopy, HT29 cells", "type": "cell-based, Human", "conditions": "peptides 5 μM, 30 min, 4 °C", "method_in_brief": "as §1"}, "[7]": {"system": "HER2 in colonic adenomas of CPC;Apc mice", "assay": "In vivo NIR endoscopic imaging of mouse colonic dysplasia, systemic peptide", "conditions": "n = 4, i.v. tail vein, 200 μL of 300 μM", "method_in_brief": "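Isoflurane-anaesthetized CPC;Apc mice received 200 μL of 300 μM Cy5.5-labeled test peptide via tail vein. NIR endoscopy was done before injection for baseline, then after injection until maximum signal. The adenoma-to-normal intensity ratio came from regions of interest at each time point.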"}, "HER2 on HT29 cells [8]": {"system": "HER2 on HT29 cells", "assay": "siRNA knockdown of HER2, HT29 cells", "type": "cell-based, Human", "conditions": "HT29 siCL vs siHER2; confocal; average of 3 images", "method_in_brief": "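HT29 cells were seeded at 30% confluence in McCoy's 5A with 10% FBS and no antibiotics. Next day they were transfected with HER2-targeting siRNA or a nontargeting pool, and knockdown was confirmed by Western blot. Cy5.5-labeled test peptide and AF488 anti-HER2 binding were imaged confocally, with intensities quantified from 3 independent images.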"}, "p-HER2": {"system": "p-HER2", "assay": "Western blot p-HER2, SKBR3 cells", "type": "cell-based, Human", "conditions": "48 h", "method_in_brief": "(§2)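 SKBR3 cells (McCoy's) in 6-well plates at ~60% confluence got unlabeled test peptide at 5 or 100 μM. A tyrosine kinase inhibitor positive control was used at 1–1000 nM, alongside 1% DMSO and untreated controls. Cells were harvested at 48 h for Western blot. Antibodies covered total HER2, AKT and ERK1/2, phospho-HER2 (Tyr1248), phospho-AKT (pS473), phospho-ERK1/2 and tubulin.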"}, "p-ERK": {"system": "p-ERK", "assay": "Western blot p-ERK, SKBR3 cells", "type": "cell-based, Human", "conditions": "48 h", "method_in_brief": "as §2"}, "p-AKT": {"system": "p-AKT", "assay": "Western blot p-AKT, SKBR3 cells", "type": "cell-based, Human", "conditions": "48 h", "method_in_brief": "as §2"}, "[9]": {"biological_target": "Human epidermal growth factor receptor 2 (HER2), endogenous on human cells and tissue (human, UniProt P04626 23-1255)", "assay": "flow cytometry on cells"}, "[10]": {"conditions": "human proximal colon FFPE, n = 30, mean ± sem"}, "[11]": {"conditions": "lapatinib 1, 25, 100, 1000 nM, concentration dependent"}}, "note": "“And” between values parts separate entries of the source, which are not always exact repeats. Identical values can stand only once. Where no end group is shown, it is not given here. Cy5.5 = Cy5.5 fluorophore", "data": [{"molecule": "VRPMPLQ", "values": [{"measurement": "Binding in vivo on dysplastic polyps", "setting": "dysplastic polyps", "result": "specific binding was validated"}]}, {"molecule": "KSPNPRF", "values": [{"measurement": "Mean fluorescence intensity (rank among top 5 peptides)", "setting": "Flo1-HER2 cells", "result": "highest mean fluorescence intensity"}]}, {"molecule": "KSPNPRF [KSP*-Cy5.5]", "values": [{"measurement": "Apparent association time constant, as time", "setting": "HER2 on HT29 cells [1]", "result": "7.1 min and 7.14 min"}, {"measurement": "Co-localization with anti-HER2-AF488, Pearson's coefficient", "setting": "HER2 on HT29 cells [2]", "result": 0.74}, {"measurement": "Co-localization with anti-HER2-AF488, Pearson's correlation coefficient", "setting": "[3]; human colonic dysplasia, then anti-HER2", "result": 0.50}, {"measurement": "Mean fluorescence intensity, hyperplastic polyps", "setting": "[3]; human proximal colon FFPE, n = 12, mean ± sem", "result": "0.12 ± 0.08"}, {"measurement": "Mean fluorescence intensity, sessile serrated adenomas", "setting": "[3]; human proximal colon FFPE, n = 13, mean ± sem", "result": "6.07 ± 0.73"}, {"measurement": "Mean fluorescence intensity, normal", "setting": "[3]; [10]", "result": "2.72 ± 0.31"}, {"measurement": "Mean fluorescence intensity, sporadic adenomas", "setting": "[3]; [10]", "result": "11.9 ± 0.61"}, {"measurement": "Staining of normal colon", "setting": "[4]", "result": "Minimal staining"}, {"measurement": "NIR fluorescence at flat adenoma", "setting": "[5]", "result": "increased intensity with visible crypt-like structures"}, {"measurement": "NIR fluorescence at polypoid adenoma", "setting": "[5]", "result": "increased intensity"}, {"measurement": "Binding to cell surface", "setting": "HER2 on SW480 cells", "result": "binds to the surface"}, {"measurement": "Binding to cell surface", "setting": "HER2 on HT29 cells [6]", "result": "binds to the surface"}, {"measurement": "Time of peak T/B ratio (mean intensity)", "setting": "[7]", "result": 100, "unit": "min"}, {"measurement": "Binding to siCL treated control cells compared to siHER2 knockdown cells", "setting": "HER2 on HT29 cells [8]", "result": "significantly greater"}]}, {"molecule": "PPSNFKR [PPS*-Cy5.5]", "values": [{"measurement": "Staining of normal colon", "setting": "[4]", "result": "Minimal staining"}, {"measurement": "NIR fluorescence at flat adenoma", "setting": "[5]", "result": "minimal signal"}, {"measurement": "NIR fluorescence at polypoid adenoma", "setting": "[5]", "result": "minimal signal"}, {"measurement": "Binding to cell surface", "setting": "HER2 on SW480 cells", "result": "minimal binding"}, {"measurement": "Binding to cell surface", "setting": "HER2 on HT29 cells [6]", "result": "minimal binding"}]}, {"molecule": "CS(=O)(=O)CCNCc1ccc(-c2ccc3ncnc(Nc4ccc(OCc5cccc(F)c5)c(Cl)c4)c3c2)o1", "note": "[lapatinib, reference compound]", "values": [{"measurement": "Expression of p-HER2", "setting": "p-HER2; [11]", "result": "reduced expression"}, {"measurement": "Expression of p-ERK", "setting": "p-ERK; [11]", "result": "reduced expression"}, {"measurement": "Expression of p-AKT", "setting": "p-AKT; [11]", "result": "reduced expression"}]}, {"molecule": "KSPNPRF [KSP*]", "values": [{"measurement": "Apparent association time constant, as time", "setting": "HER2 on HT29 cells [1]", "result": 7.1, "unit": "min"}, {"measurement": "Phosphorylation of HER2 (p-HER2)", "setting": "p-HER2; KSP* 5 and 100 μM, Tyr1248", "result": "no change"}, {"measurement": "Phosphorylation of ERK (p-ERK)", "setting": "p-ERK; KSP* 5 and 100 μM", "result": "no change"}, {"measurement": "Phosphorylation of AKT (p-AKT)", "setting": "p-AKT; KSP* 5 and 100 μM, pS473", "result": "no change"}]}, {"molecule": "KSPNPRFGGGSK(Cy5.5)-NH2", "note": "[KSP*-Cy5.5 (KSPNPRF peptide labeled with Cy5.5 via a GGGSK linker)]", "values": [{"measurement": "Kd", "setting": "[9]", "result": 21, "unit": "nM"}]}]}
